Results as given in ChEMBL document CHEMBL4428087, “Synthesis and antitumor activity evaluation of quinazoline derivatives bearing piperazine-1-carbodithioate moiety at C4-position” (Bioorg Med Chem Lett, 2016).

What was measured:
HCT-116 [1] = test: Antiproliferative activity against human HCT116 cells after 72 hrs by MTS assay; assay type: functional, cell-based; settings: HCT-116, 72 h
In short: (§1)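 Cells were exposed to compound for 72 h. A first screen at 50 μM called a compound active at ≥50% inhibition versus vehicle-treated cells. Active compounds were then tested at various concentrations, and IC50 (concentration giving 50% proliferation inhibition) was derived. Values are mean ± SD from triplicate determinations in three independent experiments.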

MCF7 = test: Antiproliferative activity against human MCF7 cells after 72 hrs by MTS assay; assay type: functional, cell-based; settings: MCF7, 72 h; in short: as §1
A549 = test: Antiproliferative activity against human A549 cells after 72 hrs by MTS assay; assay type: functional, cell-based; settings: A549, 72 h; in short: as §1
HCT-116 [2] = test: Cell cycle arrest in human HCT116 cells assessed as accumulation at G0/G1 phase after 24 hrs by propidium iodide staining based flow cytometry; assay type: functional
In short: (§2)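 HCT-116 cells were treated for 24 h at multiples of IC50 (1×, 1.25× or 1.5×) or at 0.1 µM, with a DMSO control. Cells were harvested, fixed in 70% ice-cold ethanol and stained with propidium iodide. DNA content was read by flow cytometry, and the percentages of cells in G0/G1, S and G2/M were calculated. Three independent experiments were run.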

HCT-116 [3] = test: Cell cycle arrest in human HCT116 cells assessed as accumulation at G2/M phase at 0.1 uM after 24 hrs by propidium iodide staining based flow cytometry (reference value: 16.91 %); assay type: functional; in short: as §2
HCT-116 [4] = test: Cell cycle arrest in human HCT116 cells assessed as accumulation at S phase at 0.1 uM after 24 hrs by propidium iodide staining based flow cytometry (reference value: 46.36 %); assay type: functional; in short: as §2
HCT-116 [5] = test: Cell cycle arrest in human HCT116 cells assessed as accumulation at G0/G1 phase at 0.1 uM after 24 hrs by propidium iodide staining based flow cytometry (reference value: 34.93 %); assay type: functional; in short: as §2
HCT-116 [6] = test: Cell cycle arrest in human HCT116 cells assessed as accumulation at sub-G1 phase after 24 hrs by propidium iodide staining based flow cytometry; assay type: functional; in short: as §2
HCT-116 [7] = test: Cell cycle arrest in human HCT116 cells assessed as accumulation at S phase at 1.25 times IC50 after 24 hrs by propidium iodide staining based flow cytometry (reference value: 46.36 %); assay type: functional; in short: as §2
HCT-116 [8] = test: Cell cycle arrest in human HCT116 cells assessed as accumulation at G2/M phase at IC50 after 24 hrs by propidium iodide staining based flow cytometry (reference value: 16.91 %); assay type: functional
HCT-116 [9] = test: Cell cycle arrest in human HCT116 cells assessed as accumulation at G0/G1 phase at IC50 after 24 hrs by propidium iodide staining based flow cytometry (reference value: 34.93 %); assay type: functional
HCT-116 [10] = test: Cell cycle arrest in human HCT116 cells assessed as accumulation at G0/G1 phase at 1.5 times IC50 after 24 hrs by propidium iodide staining based flow cytometry (reference value: 34.93 %); assay type: functional; in short: as §2
HCT-116 [11] = test: Cell cycle arrest in human HCT116 cells assessed as accumulation at S phase at IC50 after 24 hrs by propidium iodide staining based flow cytometry (reference value: 46.36 %); assay type: functional
HCT-116 [12] = test: Cell cycle arrest in human HCT116 cells assessed as accumulation at G2/M phase at 1.25 times IC50 after 24 hrs by propidium iodide staining based flow cytometry (reference value: 16.91 %); assay type: functional; in short: as §2
HCT-116 [13] = test: Cell cycle arrest in human HCT116 cells assessed as accumulation at G2/M phase at 1.5 times IC50 after 24 hrs by propidium iodide staining based flow cytometry (reference value: 16.91 %); assay type: functional; in short: as §2
HCT-116 [14] = test: Cell cycle arrest in human HCT116 cells assessed as accumulation at S phase at 1.5 times IC50 after 24 hrs by propidium iodide staining based flow cytometry (reference value: 46.36 %); assay type: functional; in short: as §2
HCT-116 [15] = test: Cell cycle arrest in human HCT116 cells assessed as accumulation at G0/G1 phase at 1.25 times IC50 after 24 hrs by propidium iodide staining based flow cytometry (reference value: 34.93 %); assay type: functional; in short: as §2

Row | Structure (SMILES) | IC50 (HCT-116 [1]) | IC50 (MCF7) | IC50 (A549) | also measured
1 | CCSC(=S)N1CCN(c2ncnc3cc(OCCCN4CCCCC4)c(OC)cc23)CC1 | 10.3 µM | 16.6 µM | 18.4 µM | 
2 | COc1cc2c(N3CCN(C(=S)SCc4cccnc4)CC3)ncnc2cc1OCCCN1CCCCC1 | 22.2 µM | 22.2 µM | 19.5 µM | 
3 | COc1cc2c(N3CCN(C(=S)SC)CC3)ncnc2cc1OCCCN1CCCCC1 | 24.4 µM | 27.5 µM | 33.4 µM | 
4 | COc1cc2c(N3CCN(C(=S)SCc4ccc(C)cc4)CC3)ncnc2cc1OCCCN1CCCCC1 | 5.46 µM | 3.73 µM | 4.51 µM | 
5 | COc1cc2c(N3CCN(C(=S)SCc4ccc(C(=O)O)cc4)CC3)ncnc2cc1OCCCN1CCCCC1 | > 50 µM | > 50 µM | > 50 µM | 
6 | COc1cc2c(N3CCN(C(=S)SCc4ccccc4)CC3)ncnc2cc1OCCCN1CCCCC1 | 28.8 µM | 28 µM | 15.7 µM | 
7 | CCCSC(=S)N1CCN(c2ncnc3cc(OCCCN4CCCCC4)c(OC)cc23)CC1 | 8.67 µM | 10.5 µM | 8.07 µM | 
8 | COc1cc2c(N3CCN(C(=S)SCc4ccc(F)cc4)CC3)ncnc2cc1OCCCN1CCCCC1 | 4.5 µM | 4.2 µM | 4.25 µM | 
9 | COc1cc2c(N3CCN(C(=S)SCc4ccccn4)CC3)ncnc2cc1OCCCN1CCCCC1 | 20.6 µM | 20.7 µM | 28.8 µM | 
10 | COc1cc2c(N3CCN(C(=S)SCc4ccco4)CC3)ncnc2cc1OCCCN1CCCCC1 | 7.3 µM | 7.29 µM | 6.58 µM | 
11 | CCN(CC)CCNC(=O)c1c(C)[nH]c(/C=C2\C(=O)Nc3ccc(F)cc32)c1C [SUNITINIB] |  |  |  | Activity (HCT-116 [2]): Dose-dependent effect; Activity (HCT-116 [3]): 14.16%; Activity (HCT-116 [4]): 33.36%; Activity (HCT-116 [5]): 50.07%
12 | COc1cc2c(N3CCN(C(=S)SC(C)C)CC3)ncnc2cc1OCCCN1CCCCC1 | 10.4 µM | 8.37 µM | 11.3 µM | 
13 | COc1cc2c(N3CCN(C(=S)SCC4CCCCC4)CC3)ncnc2cc1OCCCN1CCCCC1 | 4.55 µM | 3.99 µM | 4.06 µM | Activity (HCT-116 [6]): Dose-dependent effect; Activity (HCT-116 [7]): 23.67%; Activity (HCT-116 [2]): Dose-dependent effect; Activity (HCT-116 [8]): 28.74%; Activity (HCT-116 [9]): 44.47%; Activity (HCT-116 [10]): 55.8%; Activity (HCT-116 [11]): 26.82%; Activity (HCT-116 [12]): 24.97%; Activity (HCT-116 [13]): 14.4%; Activity (HCT-116 [14]): 27.37%; Activity (HCT-116 [15]): 50.65%
14 | COc1cc2c(N3CCN(C(=S)SCc4ccc(F)cc4F)CC3)ncnc2cc1OCCCN1CCCCC1 | 4.64 µM | 4.67 µM | 5.44 µM | 
15 | COc1cc2c(N3CCN(C(=S)SCC4OCCO4)CC3)ncnc2cc1OCCCN1CCCCC1 | 23.9 µM | 29.6 µM | 24.6 µM | 
16 | COc1cc2c(N3CCN(C(=S)SCc4ccncc4)CC3)ncnc2cc1OCCCN1CCCCC1 | > 50 µM | > 50 µM | > 50 µM | 
17 | COc1cc2c(N3CCN(C(=S)SCc4c(F)c(F)c(F)c(F)c4F)CC3)ncnc2cc1OCCCN1CCCCC1 | 4.45 µM | 4.14 µM | 4.58 µM | 
18 | COc1cc2c(N3CCN(C(=S)SCc4ccc(Cl)cc4)CC3)ncnc2cc1OCCCN1CCCCC1 | 8.04 µM | 3.94 µM | 4.71 µM | 
19 | COc1cc2c(N3CCN(C(=S)SCC4CCOCC4)CC3)ncnc2cc1OCCCN1CCCCC1 | 15.1 µM | 18.4 µM | 19.1 µM | 
20 | COc1cc2c(N3CCN(C(=S)SCc4ccc([N+](=O)[O-])cc4)CC3)ncnc2cc1OCCCN1CCCCC1 | 5.65 µM | 6.89 µM | 5.36 µM | 
21 | COc1cc2c(N3CCN(C(=S)SCc4ccc(Br)cc4)CC3)ncnc2cc1OCCCN1CCCCC1 | 4.52 µM | 3.93 µM | 4.31 µM | 
22 | COc1cc2c(N3CCN(C(=O)Nc4ccc(OC(C)C)cc4)CC3)ncnc2cc1OCCCN1CCCCC1 [TANDUTINIB] | 18.1 µM | 14.7 µM | 14.8 µM | 
23 | O=c1[nH]cc(F)c(=O)[nH]1 [FLUOROURACIL] |  |  |  | Activity (HCT-116 [8]): 8.29%; Activity (HCT-116 [9]): 28.47%; Activity (HCT-116 [11]): 62.28%
24 | COc1ccc(CSC(=S)N2CCN(c3ncnc4cc(OCCCN5CCCCC5)c(OC)cc34)CC2)cc1 | 4.92 µM | 4.16 µM | 4.25 µM | 
25 | COc1cc2c(N3CCN(C(=S)SCc4ccsc4)CC3)ncnc2cc1OCCCN1CCCCC1 | 5.64 µM | 5.17 µM | 4.84 µM | 
26 | COc1cccc(CSC(=S)N2CCN(c3ncnc4cc(OCCCN5CCCCC5)c(OC)cc34)CC2)c1 | 8.01 µM | 3.86 µM | 4.58 µM | 
27 | COc1cc2c(N3CCN(C(=S)SCC4CCCO4)CC3)ncnc2cc1OCCCN1CCCCC1 (centres undefined) | 19.2 µM | 22.7 µM | 22.8 µM | 
28 | COc1cc2c(N3CCN(C(=S)SCc4ccc(C#N)cc4)CC3)ncnc2cc1OCCCN1CCCCC1 | 8.67 µM | 10.1 µM | 9.52 µM | 
29 | COc1cc2c(N3CCN(C(=S)SCc4ccc(F)c(F)c4)CC3)ncnc2cc1OCCCN1CCCCC1 | 5.96 µM | 3.07 µM | 4.9 µM | 
